Results of several laboratories.
Each line is one published result; the experiments were not run side by side.
Target: Cholinesterase (BCHE, Homo sapiens, UniProt P06276)
Read-out: enzyme activity
Action: inhibitor

| Compound | technique | medium | IC50 |
| --- | --- | --- | --- |
| C=CCn1c2cc(OC(=O)CCCCN3CCN(Cc4ccc(Cl)cc4)CC3)ccc2c2ccnc(C)c21 | Ellman |  | 674 nM |
| Clc1ccc(Nc2nc3ccccc3c3[nH]c(C4CCCCC4)nc23)cc1Cl |  |  | 4910 nM |
| C=CCn1c2cc(OC(=O)CCCCN3CCN(Cc4ccc(C(F)(F)F)cc4)CC3)ccc2c2ccnc(C)c21 | Ellman |  | 204 nM |
| CC(C)(C)c1ccc(OP(=O)(Oc2ccc(C(C)(C)C)cc2)Oc2ccc(C(C)(C)C)cc2)cc1 |  | liver microsomes | > 20 µg/mL |
| O=c1[nH]cc(CO)c(=O)[nH]1 | Ellman |  | 443 nM |
| C#CCN(C)c1nc(NCCCC2CCN(Cc3ccccc3)CC2)c(C#N)cc1C#N | Ellman |  | 1680 nM |
| Cc1ccc(S(=O)(=O)n2cc(Br)c(=O)[nH]c2=O)cc1 | Ellman |  | 137 nM |
| C=CCn1c2cc(OC(=O)CCCCN3CCN(Cc4ccc(C)cc4)CC3)ccc2c2ccnc(C)c21 | Ellman |  | 581 nM |
| Cc1ccccc1OP(=O)(Oc1ccccc1C)Oc1ccccc1C |  |  | ~330 nM |
| Cc1cc(O)nc(O)n1 | Ellman |  | 368 nM |
| CC(C)(C)c1ccccc1OP(=O)(Oc1ccccc1C(C)(C)C)Oc1ccccc1C(C)(C)C |  | liver microsomes | > 20 µg/mL |
| CS(=O)(=O)n1cc(Br)c(=O)[nH]c1=O | Ellman |  | 195 nM |
